Results of several laboratories.
Protocols differ between the studies behind these lines.
Organism: Plasmodium falciparum
Effect on: parasite growth

SMILES | technique | strain | time | notes | EC50
CCN(CC)CCCC(C)Nc1ccnc2cc(Cl)ccc12 (stereo not drawn) | SYBR Green | D6 | 72 h | blood stage | 9.1 nM
Cc1noc(-c2cccs2)c1C(=O)NCCc1cccc(Cl)c1 | SYBR Green | 3D7 |  |  | 313 nM
COc1cc2[nH]c(C)c(-c3ccccc3)c(=O)c2cc1Cl |  | W2 |  | drug-resistant strain, blood stage | 26.2 nM
COc1cc2[nH]c(C)c(-c3ccc(Oc4ccc(OC(F)(F)F)cc4)cc3)c(=O)c2cc1Cl | SYBR Green | D6 | 72 h | blood stage | 0.9 nM
O=S(=O)(c1ccc(-c2ccc3ncnc(Nc4ccc(OCc5ccccc5)c(Cl)c4)c3c2)cc1)N1CCOCC1 | SYBR Green | W2 |  | drug-resistant strain, blood stage | 720 nM
COCC(C)n1c(SCC(=O)Nc2cc(C(F)(F)F)ccc2Cl)nc2ccccc2c1=O (stereo not drawn) | SYBR Green | 3D7 |  |  | 356 nM
Cc1c2oc3c(C)ccc(C(=O)N[C@@H]4C(=O)N[C@H](C(C)C)C(=O)N5CCC[C@H]5C(=O)N(C)CC(=O)N(C)[C@@H](C(C)C)C(=O)O[C@@H]4C)c3nc-2c(C(=O)N[C@@H]2C(=O)N[C@H](C(C)C)C(=O)N3CCC[C@H]3C(=O)N(C)CC(=O)N(C)[C@@H](C(C)C)C(=O)O[C@@H]2C)c(N)c1=O | SYBR Green | 3D7 |  | blood stage | 1000 nM
O=C1C(O)=C([C@H]2CC[C@H](c3ccc(Cl)cc3)CC2)C(=O)c2ccccc21 | SYBR Green | D6 | 72 h | blood stage | < 0.25 nM
Cc1cc(N[C@H]2CCc3ccc(Cl)cc3C2)n2nc(C(C)(F)F)nc2n1 |  | K1 |  | drug-resistant strain, blood stage | 1.7 nM
CN1CCN(S(=O)(=O)c2ccc(-c3ccc4ncnc(Nc5ccc(OCc6cccc(F)c6)c(Cl)c5)c4c3)cc2)CC1 | SYBR Green | W2 |  | drug-resistant strain, blood stage | 44 nM
C[C@H]1[C@@H](O)O[C@@H]2O[C@@]3(C)CC[C@H]4[C@H](C)CC[C@@H]1[C@@]24OO3 | SYBR Green | 3D7 |  |  | 3.56 nM
Cc1cc(NC2Cc3cc(F)c(F)cc3C2)n2nc(C(C)(F)F)nc2n1 |  | K1 |  | drug-resistant strain, blood stage | 49 nM
